Experiment [1] has as its target T1, Adrenergic receptor alpha-1 (Rattus norvegicus, UniProt P15823+P23944+P43140).
T1 sequence (P15823 whole entry): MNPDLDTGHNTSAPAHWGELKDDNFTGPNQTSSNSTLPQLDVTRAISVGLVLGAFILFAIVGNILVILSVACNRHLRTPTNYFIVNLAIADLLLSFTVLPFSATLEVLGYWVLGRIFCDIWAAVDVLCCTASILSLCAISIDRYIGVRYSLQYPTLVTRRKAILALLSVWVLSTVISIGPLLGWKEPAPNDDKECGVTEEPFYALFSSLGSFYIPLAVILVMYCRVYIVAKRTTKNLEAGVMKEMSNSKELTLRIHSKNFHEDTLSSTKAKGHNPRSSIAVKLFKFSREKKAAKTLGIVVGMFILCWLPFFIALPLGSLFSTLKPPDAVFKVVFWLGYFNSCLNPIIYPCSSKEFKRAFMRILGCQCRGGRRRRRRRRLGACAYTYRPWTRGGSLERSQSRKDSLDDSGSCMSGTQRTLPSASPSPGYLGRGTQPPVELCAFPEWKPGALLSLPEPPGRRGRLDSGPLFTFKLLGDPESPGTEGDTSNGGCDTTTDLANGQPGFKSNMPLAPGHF
T1 sequence (P23944 whole entry): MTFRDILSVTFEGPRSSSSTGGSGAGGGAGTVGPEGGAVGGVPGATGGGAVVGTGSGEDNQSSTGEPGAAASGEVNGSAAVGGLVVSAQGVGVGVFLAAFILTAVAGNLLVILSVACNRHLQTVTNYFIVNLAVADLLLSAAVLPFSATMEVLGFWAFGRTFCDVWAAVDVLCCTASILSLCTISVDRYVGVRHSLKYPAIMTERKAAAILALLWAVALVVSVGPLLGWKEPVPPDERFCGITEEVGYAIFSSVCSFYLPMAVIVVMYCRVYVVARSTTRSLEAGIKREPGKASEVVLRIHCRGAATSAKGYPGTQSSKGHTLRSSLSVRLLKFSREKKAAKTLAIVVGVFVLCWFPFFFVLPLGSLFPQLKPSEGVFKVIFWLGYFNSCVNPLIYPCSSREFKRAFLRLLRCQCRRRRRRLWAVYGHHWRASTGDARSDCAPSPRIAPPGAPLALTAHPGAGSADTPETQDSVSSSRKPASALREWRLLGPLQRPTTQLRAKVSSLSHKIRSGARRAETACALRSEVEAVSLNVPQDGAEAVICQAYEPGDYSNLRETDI
T1 sequence (P43140 whole entry): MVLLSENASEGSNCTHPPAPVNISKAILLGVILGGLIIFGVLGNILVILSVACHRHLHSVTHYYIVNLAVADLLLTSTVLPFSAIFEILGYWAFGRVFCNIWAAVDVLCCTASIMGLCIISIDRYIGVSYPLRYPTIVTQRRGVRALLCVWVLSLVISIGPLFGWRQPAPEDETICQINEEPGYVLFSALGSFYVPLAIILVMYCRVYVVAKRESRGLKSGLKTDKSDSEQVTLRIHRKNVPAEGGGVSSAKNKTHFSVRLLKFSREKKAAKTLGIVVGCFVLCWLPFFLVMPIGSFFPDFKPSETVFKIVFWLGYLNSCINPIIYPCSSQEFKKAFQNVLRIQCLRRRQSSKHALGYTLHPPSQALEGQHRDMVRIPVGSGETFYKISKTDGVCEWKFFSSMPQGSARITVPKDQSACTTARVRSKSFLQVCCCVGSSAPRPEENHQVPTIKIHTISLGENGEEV
Description: Binding affinity towards alpha-1 adrenergic receptor in rat cortical membranes. It counts as cell membranes.

Experiment [2] deals with T2, 5-hydroxytryptamine receptor 1A (Rattus norvegicus, UniProt P19327).
T2 sequence (P19327 whole entry): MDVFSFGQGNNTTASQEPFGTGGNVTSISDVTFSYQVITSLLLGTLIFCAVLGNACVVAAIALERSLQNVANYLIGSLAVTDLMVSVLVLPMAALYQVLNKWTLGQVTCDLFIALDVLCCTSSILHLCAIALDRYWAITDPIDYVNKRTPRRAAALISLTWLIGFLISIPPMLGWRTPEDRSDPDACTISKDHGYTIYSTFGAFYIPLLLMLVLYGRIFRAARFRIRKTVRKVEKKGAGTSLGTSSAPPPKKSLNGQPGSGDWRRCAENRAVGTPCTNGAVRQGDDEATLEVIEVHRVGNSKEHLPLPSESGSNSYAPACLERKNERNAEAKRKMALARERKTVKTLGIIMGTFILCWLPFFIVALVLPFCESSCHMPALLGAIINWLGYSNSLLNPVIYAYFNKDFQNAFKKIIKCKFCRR
As to the kind of experiment: Binding was determined on 5-hydroxytryptamine 1A receptor in rat hippocampal membranes. It counts as cell membranes, Hippocampus. The essentials: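 Hippocampus from male Wistar Hannover rats, homogenized in 50 mM Tris pH 7.6, washed, and preincubated 10 min at 37 °C. Ki given as mean ± SEM.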

Experiment [3] addresses T3, Alpha-1D adrenergic receptor (Homo sapiens, UniProt P25100).
T3 sequence (P25100 whole entry): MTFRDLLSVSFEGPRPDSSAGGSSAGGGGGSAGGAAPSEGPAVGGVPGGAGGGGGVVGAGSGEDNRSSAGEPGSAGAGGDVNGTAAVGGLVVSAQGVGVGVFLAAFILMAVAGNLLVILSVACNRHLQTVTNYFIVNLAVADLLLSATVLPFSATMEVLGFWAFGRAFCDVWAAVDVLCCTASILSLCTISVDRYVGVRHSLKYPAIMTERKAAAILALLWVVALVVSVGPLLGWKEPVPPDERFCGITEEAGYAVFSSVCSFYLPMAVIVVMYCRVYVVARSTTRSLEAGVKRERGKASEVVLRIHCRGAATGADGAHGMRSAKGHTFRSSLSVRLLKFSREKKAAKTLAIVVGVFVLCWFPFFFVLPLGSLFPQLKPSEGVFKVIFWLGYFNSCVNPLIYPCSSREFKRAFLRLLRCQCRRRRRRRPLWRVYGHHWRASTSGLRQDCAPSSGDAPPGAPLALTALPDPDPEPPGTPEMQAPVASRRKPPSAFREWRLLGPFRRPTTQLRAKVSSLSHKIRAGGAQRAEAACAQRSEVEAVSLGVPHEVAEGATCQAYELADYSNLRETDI
Description: Binding affinity towarda alpha-1D adrenergic receptor. The essentials: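 Membranes from CHO cells stably expressing each human α1-adrenoceptor subtype, incubated in 50 mM Tris pH 7.4 with 0.2 nM [3H]prazosin and competing drugs (1 pM–10 µM), 30 min at 25 °C. Nonspecific binding with 10 µM phentolamine. Stopped with ice-cold Tris and filtration through 0.2% PEI-pretreated filters.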

A short description of experiment [4]: Selectivity expressed as a ratio of affinity against Alpha 1b-Adrenoceptor to that of 5-HT1A receptor.

Molecules are shown by their SMILES. Bounds are passed on as bounds.

Turning to `COc1cccc(C2CCC(NCCOc3ccccn3)CC2)c1` (stereo in doubt), the inhibitory constant (Ki) in experiment [1] was greater than 850 nM; in experiment [2], 17 nM; in experiment [3], 142 nM.
For `COc1cccc(C2CCC(N3CCN(c4ccccc4OC)CC3)CC2)c1` (stereo in doubt; trans), in that order: 312 nM, 0.02 nM and 4.49 nM.
For `COc1cccc2c1CCCC2CCCN1CCN(c2ccccn2)CC1` (stereo not given), the Ki in experiment [1] came out at 55 nM; in experiment [2], 0.48 nM; in experiment [3] it was 5.95 nM. Moreover, the Selectivity in experiment [4] came to 98.
For `COc1cccc2c1CCCC2CCCNCCOc1ccccn1` (stereo not given), in that order: 83 nM, 0.54 nM, 12.7 nM and 115.
For `COc1cccc2c(CCCN3CCN(c4ccccn4)CC3)cccc12`, in that order: 833 nM, 0.38 nM, 12.6 nM and 1.
For `COc1cccc2c(CCCNCCOc3ccccn3)cccc12`, in that order: 1300 nM, 0.19 nM, 83.2 nM and 314.
In the case of `COc1cccc(C2CCC(N3CCN(c4ccccn4)CC3)CC2)c1` (trans isomer), the results for the Ki in experiment [1], in experiment [2] and in experiment [3] were 767 nM, 0.028 nM and 118 nM, respectively.

As usually defined, the Ki is the equilibrium dissociation constant of an inhibitor or competing ligand from its target.

Source of the values: ChEMBL document CHEMBL1134307, “trans-4-[4-(Methoxyphenyl)cyclohexyl]-1-arylpiperazines: a new class of potent and selective 5-HT(1A) receptor ligands as conformationally constrained analogues of 4-[3-(5-methoxy-1,2,3,4-tetrahydronaphthalen-1-yl)propyl]-1-arylpiperazines” (J Med Chem, 2001).
